ChEMBL document CHEMBL2029225, “Synthesis of marine-derived 3-alkylpyridinium alkaloids with potent antiprotozoal activity” (ACS Med Chem Lett, 2011)
The source made the active and inactive calls. No cut-off for these calls is given here.

Experiments:
Leishmania major = experiment: Antileishmanial activity against promastigotes of Leishmania major Friedlin after 72 hrs by alamar blue assay; assay type: functional, organism-based
[1] = test system: Trypanosoma brucei brucei; experiment: Antitrypanosomal activity against bloodstream form of Trypanosoma brucei brucei 427 (BS221) assessed as increased propidium iodide uptake at 50 to 100 uM after 30 mins by real-time cell lysis assay; assay type: functional, organism-based
In short: (§1)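 Real-time lysis assay with bloodstream-form T. brucei: propidium iodide in the medium fluoresces only on binding DNA/RNA in membrane-compromised cells. Fluorescence was followed for up to 8 h across a range of concentrations. The read-out was the time to reach 80% lysis versus concentration.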

Leishmania mexicana = experiment: Antileishmanial activity against amastigotes of Leishmania mexicana MNYC/BZ/62/M379 after 72 hrs by alamar blue assay; assay type: functional, organism-based; conditions: MNYC/BZ/62/M379, 72 h
HEK-293T = experiment: Cytotoxicity against human HEK293T cells after 72 hrs by alamar blue assay; assay type: cell-based
Plasmodium falciparum = experiment: Antiplasmodial activity against Plasmodium falciparum 3D7 assessed as inhibition of [3H]hypoxanthine incorporation after 18 hrs by liquid scintillation counting; assay type: functional, organism-based
[2] = test system: Trypanosoma brucei brucei; experiment: Antitrypanosomal activity against TbAt1-deficient bloodstraem form Trypanosoma brucei brucei B48 after 72 hrs by alamar blue assay; assay type: functional, organism-based; conditions: B48, 72 h
[3] = test system: Trypanosoma brucei brucei; experiment: Antitrypanosomal activity against bloodstream form of Trypanosoma brucei brucei 427 (BS221) assessed as increased propidium iodide uptake at >/=100 times EC50 after 8 hrs by real-time cell lysis assay; assay type: functional, organism-based; in short: as §1
[4] = test system: Trypanosoma brucei brucei; experiment: Antitrypanosomal activity against TbAt1-deficient bloodstraem form of Trypanosoma brucei brucei 427 (BS221) after 72 hrs by alamar blue assay; assay type: functional, organism-based
[5] = test system: Trypanosoma brucei brucei; experiment: Antitrypanosomal activity against bloodstream form of Trypanosoma brucei brucei 427 (BS221) after 72 hrs by alamar blue assay; assay type: functional, organism-based
[6] = test system: Trypanosoma brucei brucei; experiment: Antitrypanosomal activity against bloodstream form of Trypanosoma brucei brucei 427 (BS221) assessed as increased propidium iodide uptake at 10 to 50 times EC50 after by real-time cell lysis assay; assay type: functional, organism-based; in short: as §1
[7] = test system: Trypanosoma brucei brucei; experiment: Antitrypanosomal activity against bloodstream form of Trypanosoma brucei brucei s427 assessed as DNA fragmentation at 0.3 uM after 48 hrs by flow cytometry; assay type: functional, organism-based
In short: (§2)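 Bloodstream-form T. brucei cultures were exposed to compound for up to 48 h, with duplicate samples taken at 24 and 48 h. Lysis sample: PI added directly for 10 min. DNA-content sample: fixed in 70% methanol or permeabilized with digitonin, RNase-treated, then PI-stained. 10000 cells were counted per panel by flow cytometry, and the experiment was run three times.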

[8] = test system: Trypanosoma brucei brucei; experiment: Antitrypanosomal activity against Trypanosoma brucei brucei 427 at 1 uM after 24 hrs by hemocytometry; assay type: functional, organism-based
In short: (§3)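 Reversibility test: bloodstream-form T. brucei cultures seeded at 2 × 10⁴ cells, compound added at t = 0 h. Compound was washed out after 24 h or 48 h, or left in. Growth was monitored over 72 h against drug-free controls.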

[9] = Selectivity ratio of EC50 for human HEK293 cells to EC50 for bloodstream form of Trypanosoma brucei brucei 427 (BS221); assay type: ADME, cell-based; conditions: read-out: Ratio EC50
[10] = test system: Trypanosoma brucei brucei; experiment: Antitrypanosomal activity against digitonin permeabilized bloodstream form of Trypanosoma brucei brucei s427 assessed as decrease in 2C/4C DNA content by DAPI staining-based fluorescent microscopy; assay type: functional, organism-based
[11] = test system: Trypanosoma brucei brucei; experiment: Antitrypanosomal activity against bloodstream form of Trypanosoma brucei brucei s427 assessed as cell cylce arrest at 0.3 uM after 24 hrs by flow cytometry; assay type: functional, organism-based; in short: as §2
[12] = test system: Trypanosoma brucei brucei; experiment: Antitrypanosomal activity against Trypanosoma brucei brucei 427 at 0.1 uM after 72 hrs by hemocytometry; assay type: functional, organism-based; in short: as §3
[13] = test system: Trypanosoma brucei brucei; experiment: Antitrypanosomal activity against bloodstream form of Trypanosoma brucei brucei s427 assessed as increase in propidium iodide uptake at 0.3 uM after 48 hrs by flow cytometry; assay type: functional, organism-based; in short: as §2
[14] = test system: Trypanosoma brucei brucei; experiment: Antitrypanosomal activity against Trypanosoma brucei brucei 427 at 10 uM after 24 hrs by hemocytometry; assay type: functional, organism-based; in short: as §3
[15] = test system: Trypanosoma brucei brucei; experiment: Antitrypanosomal activity against digitonin permeabilized bloodstream form of Trypanosoma brucei brucei s427 assessed as DNA fragmentation at 1 uM at 24 hrs by flow cytometry; assay type: functional, organism-based; in short: as §2
[16] = test system: Trypanosoma brucei brucei; experiment: Antitrypanosomal activity against digitonin permeabilized bloodstream form of Trypanosoma brucei brucei s427 assessed as increase in propidium iodide uptake at 1 uM at 24 hrs by flow cytometry; assay type: functional, organism-based; in short: as §2
[17] = Selectivity ratio of EC50 for human HEK293 cells to EC50 for TbAt1-deficient bloodstraem form of Trypanosoma brucei brucei 427 (BS221); assay type: ADME, cell-based; conditions: read-out: Ratio EC50
[18] = test system: Trypanosoma brucei brucei; experiment: Antitrypanosomal activity against bloodstream form of Trypanosoma brucei brucei s427 assessed as increase in propidium iodide uptake at 0.3 to 1 uM up to 48 hrs by flow cytometry; assay type: functional, organism-based; in short: as §2
[19] = test system: Trypanosoma brucei brucei; experiment: Antitrypanosomal activity against bloodstream form of Trypanosoma brucei brucei s427 assessed as DNA fragmentation at 0.3 to 1 uM up to 48 hrs by flow cytometry; assay type: functional, organism-based; in short: as §2
[20] = Selectivity ratio of EC50 for human HEK293 cells to EC50 for Leishmania mexicana MNYC/BZ/62/M379; assay type: ADME, cell-based; conditions: read-out: Ratio EC50
[21] = test system: Trypanosoma brucei brucei; experiment: Antitrypanosomal activity against digitonin permeabilized bloodstream form of Trypanosoma brucei brucei s427 assessed as DNA fragmentation at 0.3 to 1 uM up to 48 hrs by flow cytometry; assay type: functional, organism-based; in short: as §2
[22] = test system: Trypanosoma brucei brucei; experiment: Antitrypanosomal activity against digitonin permeabilized bloodstream form of Trypanosoma brucei brucei s427 assessed as increase in propidium iodide uptake at 0.3 to 1 uM up to 48 hrs by flow cytometry; assay type: functional, organism-based; in short: as §2
[23] = Selectivity ratio of EC50 for human HEK293 cells to EC50 for Leishmania major Friedlin; assay type: ADME, cell-based; conditions: read-out: Ratio EC50
[24] = Selectivity ratio of EC50 for human HEK293 cells to EC50 for Plasmodium falciparum 3D7; assay type: ADME, cell-based; conditions: read-out: Ratio EC50
[25] = test system: Trypanosoma brucei brucei; experiment: Antitrypanosomal activity against bloodstream form of Trypanosoma brucei brucei 427 (BS221) assessed as increased propidium iodide uptake at 780 nM after 3 hrs by real-time cell lysis assay; assay type: functional, organism-based; in short: as §1

Row | Structure (SMILES) | EC50 (Leishmania major) [nM] | Activity [1] | EC50 (Leishmania mexicana) [nM] | EC50 (HEK-293T) [nM] | EC50 (Plasmodium falciparum) [nM] | EC50 [2] [nM] | EC50 [4] [nM] | EC50 [5] [nM] | other results
1 | COc1ccc(C[n+]2cccc(CCCCCCCCCCCCCI)c2)cc1 | 1000 | Active | 400 | 41000 | 220 | 200 | 480 | 190 | Activity [3]: Active
2 | c1cc2c[n+](c1)CCCCCCCCCCCCCc1ccc[n+](c1)CCCCCCCCCCCCCc1ccc[n+](c1)CCCCCCCCCCCCCc1ccc[n+](c1)CCCCCCCCCCCCC2 | 640 | Active | 1100 | 14000 | 190 | 420 | 660 | 560 | Activity [6]: Active
3 | CCCC[n+]1cccc(CCCCCCCCCCCCCI)c1 | 360 | Active | 290 | 26000 | 310 | 34 | 63 | 14 | Activity [7]: Active; Activity [8]: Active; selectivity ratio [9]: > 1000; Activity [10]: inactive; Activity [11]: inactive; Activity [12]: inactive; Activity [13]: Active; Activity [14]: Active; Activity [3]: Active; Activity [15]: inactive; Activity [16]: Active; selectivity ratio [17]: > 1000
4 | C[n+]1cccc(CCCCCCCCCCCCCI)c1 | 310 | Active | 280 | 47000 | 260 | 110 | 180 | 86 | Activity [18]: inactive; selectivity ratio [9]: 540; Activity [10]: inactive; Activity [19]: inactive; selectivity ratio [20]: 149; Activity [14]: Active; Activity [3]: Active; Activity [21]: inactive; selectivity ratio [17]: 540; Activity [22]: inactive; selectivity ratio [23]: 149
5 | OCCCCCCCCCCCCCc1ccc[n+](CCCCCCCCCCCCCc2ccc[n+](CCCCCCCCCCCCCc3cccnc3)c2)c1 | 850 | Active | 190 | 16000 | 68 | 250 | 270 | 220 | selectivity ratio [24]: 237; Activity [6]: Active
6 | OCCCCCCCCCCCCCc1ccc[n+](CCCCCCCCCCCCCc2ccc[n+](CCCCCCCCCCCCCc3ccc[n+](CCCCCCCCCCCCCc4cccnc4)c3)c2)c1 | 1100 | Active | 230 | 11000 | 160 | 330 | 410 | 310 | Activity [6]: Active
7 | OCCCCCCCCCCCCCc1cccnc1 | > 50000 |  | > 50000 | 204000 | 7500 | 35000 | 34000 | 16000 | 
8 | N=C(N)c1ccc(OCCCCCOc2ccc(C(=N)N)cc2)cc1 [PENTAMIDINE] | 4300 |  | 8800 |  |  | 66 | 3.2 | 1.4 | 
9 | C[n+]1cccc(CCCCCCCCCCCCCO)c1 | 2700 | Active | 4800 | 183000 | 1500 | 2700 | 2300 | 2300 | 
10 | NCCS[As](SCCN)c1ccc(Nc2nc(N)nc(N)n2)cc1 |  |  |  |  |  | 210 | 7.8 | 3.9 | 
11 | CCCC[n+]1cccc(CCCCCCCCCCCCCO)c1 | 330 | Active | 1700 | 48000 | 510 | 200 | 260 | 160 | Activity [18]: inactive; selectivity ratio [9]: 299; Activity [10]: inactive; Activity [19]: inactive; selectivity ratio [20]: 145; Activity [14]: Active; Activity [3]: Active; Activity [21]: inactive; selectivity ratio [17]: 299; Activity [22]: inactive; selectivity ratio [23]: 145
12 | OCCCCCCCCCCCCCc1ccc[n+](CCCCCCCCCCCCCc2cccnc2)c1 | 1600 | Active | 340 | 25000 | 140 | 300 | 620 | 400 | Activity [25]: Active
13 | CCN(CC)CCCC(C)Nc1ccnc2cc(Cl)ccc12 (stereo unspecified) [CHLOROQUINE] |  |  |  |  | 0.67 |  |  |  | 
14 | c1cc2c[n+](c1)CCCCCCCCCCCCCc1ccc[n+](c1)CCCCCCCCCCCCCc1ccc[n+](c1)CCCCCCCCCCCCC2 [VISCOSAMINE] | 720 | Active | 810 | 26000 | 53 | 280 | 490 | 410 | selectivity ratio [24]: 493; Activity [6]: Active
15 | N=C(N)c1ccc(/N=N/Nc2ccc(C(=N)N)cc2)cc1 [DIMINAZEN ACETURATE] |  |  | 24000 |  |  |  | 7900 | 260 | 
